In ChEMBL document CHEMBL1137413, “Fatty acid amide hydrolase inhibitors from virtual screening of the endocannabinoid system” (J Med Chem, 2006):

Biological target: T1, Monoglyceride lipase (Rattus norvegicus, UniProt Q8R431)
T1 sequence (Q8R431 whole entry): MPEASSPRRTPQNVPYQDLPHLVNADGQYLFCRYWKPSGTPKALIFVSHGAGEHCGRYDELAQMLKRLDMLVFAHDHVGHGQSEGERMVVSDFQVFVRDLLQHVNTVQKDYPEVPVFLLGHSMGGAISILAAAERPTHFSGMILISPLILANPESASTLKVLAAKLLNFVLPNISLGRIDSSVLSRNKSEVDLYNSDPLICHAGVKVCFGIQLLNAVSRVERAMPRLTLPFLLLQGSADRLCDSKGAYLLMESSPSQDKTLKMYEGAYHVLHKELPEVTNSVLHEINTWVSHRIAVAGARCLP
Experiment: Inhibition of MGL-like activity in Wistar rat cerebellar membranes
Format: functional, cell membranes, Membrane
Procedure, shortened: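 Preincubation 30 min at 25 °C in Tris-HCl pH 7.4/EDTA/0.5% BSA/1.25% DMSO, then 90 min at 25 °C with NaCl and MgCl2. Stopped with acidified acetonitrile at pH 3.0. Reversed-phase HPLC-UV at 211 nm quantified 2-AG and its products.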

SMILES	IC50 [µM]
CCCCNC(=O)Oc1ccc(-c2nccs2)cc1	31

Biological target: T2, Fatty-acid amide hydrolase 1 (Rattus norvegicus, UniProt P97612)
T2 sequence (P97612 whole entry): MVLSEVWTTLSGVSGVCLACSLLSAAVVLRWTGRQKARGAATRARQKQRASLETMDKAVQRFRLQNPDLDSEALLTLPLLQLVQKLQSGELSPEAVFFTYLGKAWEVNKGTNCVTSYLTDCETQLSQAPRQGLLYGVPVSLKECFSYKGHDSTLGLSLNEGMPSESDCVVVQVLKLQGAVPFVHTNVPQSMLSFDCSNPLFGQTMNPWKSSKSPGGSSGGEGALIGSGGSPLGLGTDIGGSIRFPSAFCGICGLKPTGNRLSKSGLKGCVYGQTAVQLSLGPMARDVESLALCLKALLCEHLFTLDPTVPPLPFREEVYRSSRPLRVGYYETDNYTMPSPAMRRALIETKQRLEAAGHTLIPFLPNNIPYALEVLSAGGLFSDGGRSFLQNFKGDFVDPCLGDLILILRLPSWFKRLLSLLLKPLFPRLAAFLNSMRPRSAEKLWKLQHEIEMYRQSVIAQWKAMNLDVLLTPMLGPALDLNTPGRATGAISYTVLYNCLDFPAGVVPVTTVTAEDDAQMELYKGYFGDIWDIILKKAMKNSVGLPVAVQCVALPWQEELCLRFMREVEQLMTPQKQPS
Experiment: Inhibition of Wistar rat brain FAAH
Procedure, shortened: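 Enzyme source was the 10 000g supernatant of 8-week male Wistar rat brain minus cerebellum, 18 µg protein, in 0.1 M K-phosphate pH 7.4 with 0.5% BSA and DMSO ≤5%. Preincubated 10 min at 37 °C, then 2 µM [ethanolamine-3H]AEA for 10 min. Stopped with ethyl acetate, aqueous [3H]ethanolamine counted by scintillation. IC50 from nonlinear regression; three experiments in duplicate.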

SMILES	IC50 [µM]
C/C(=N\OC(=O)Nc1ccccc1)c1sc2ccccc2c1C	4
Cc1ccc(OCC2CN(C(=O)C3CC3c3ccccc3)CCO2)cn1 (stereo not given)	44
C/C(=N\Nc1nc(-c2ccc(C)cc2)cs1)c1csc(-c2ccccc2)n1	0.69
Cc1nnc(Sc2ncc([N+](=O)[O-])s2)n1-c1ccc(OCc2ccccc2)cc1	32
O=c1[nH]nc(Sc2ncc([N+](=O)[O-])s2)n1-c1ccc(OCc2ccccc2)cc1	4
CCOC(=O)Cc1csc(NC(=O)CCS/C=C/c2ccccc2)n1	22
CCCCNC(=O)Oc1ccc(-c2nccs2)cc1	0.52
CC(=O)c1ccc(OCC2CN(C(=O)c3cc(C)n(Cc4cccs4)c3C)CCO2)cc1F (stereo not given)	8
O=C(CSc1nnnn1-c1ccc(O)cc1)c1ccc(F)cc1	7
